“Also recorded” adds a separate entry of the source.
Columns and labels:
CDK1/cyclin B1 = CDK1/cyclin B1 (Homo sapiens, UniProt P06493); test: In vitro CDK1 kinase assay; assay type: biochemical; conditions: for inhibition of CDK1 enzyme activity: quantification of band intensities, Fig. 1C/D, H1 histones; for effect on CDK1 enzyme activity (in words): in vitro kinase assay, H1 histone phosphorylation
How it was run: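 Purified CDK1/cyclin B1 complex in kit reaction buffer, pre-incubated with test compound at various concentrations for 10 min at room temperature. Phosphorylation run with 15 µM ATP, 2 µCi [γ-32P]ATP and 5 µg H1 histone at 30°C for 20 min, then stopped with 20 mM EDTA (final). Products resolved by 10% SDS-PAGE and autoradiographed; bands quantified as percent of control. Done 3–6 independent times.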

CDK2/cyclin A2 [1] = molecular target: T1, CDK2/cyclin A2 (Homo sapiens, UniProt P24941); test: In vitro CDK2 kinase assay; assay type: biochemical; conditions: for effect on CDK2 enzyme activity (in words): 0.5 mM (Fig. 7), pre-incubated 10 min, H1 histones
How it was run: (§1)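 Kinases were purified CDK2/cyclin A2, CDK4/cyclin D1 and CDK6/cyclin D1, each pre-incubated with test compound for 10 min at room temperature, mostly at 0.5 mM, with some dose series. Reaction used 15 µM ATP, 2 µCi [γ-32P]ATP and 5 µg protein substrate (H1 histone for CDK2) at 30°C for 20 min, stopped with 20 mM EDTA. Read by SDS-PAGE autoradiography, bands expressed as percent of control.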

CDK4/cyclin D1 = CDK4/cyclin D1 (Homo sapiens, UniProt P11802); test: In vitro CDK4 kinase assay; assay type: biochemical; conditions: for effect on CDK4 enzyme activity (in words): 0.5 mM (Fig. 7E, F), Rb substrate
How it was run: as §1

CDK6/cyclin D1 = CDK6/cyclin D1 (Homo sapiens, UniProt Q00534); test: In vitro CDK6 kinase assay; assay type: biochemical; conditions: for effect on CDK6 enzyme activity (in words): 0.5 mM (Fig. 7G, H), Rb substrate; for inhibition at 500 µM: read-out: inhibition of CDK6 activity
How it was run: as §1

MTT cytotoxicity assay = assay type: cell-based, human; conditions: human, HCT-116 colorectal carcinoma cells
How it was run: (§2)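 HCT-116 cells kept in McCoy's 5A with 10% FBS, seeded overnight at 20,000 cells/well, then exposed to test compounds at various concentrations for 72 h. Viability read by MTT. IC50 taken from the concentration series. Experiments repeated 3–6 times independently.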

HCT-116 cells = test: MTT cytotoxicity assay; assay type: cell-based, human; conditions: Homo sapiens, HCT-116, 72 h, read-out: MTT assay HCT-116 72 h (IC50)
How it was run: as §2

[2] = molecular target: cellular CDK1 in HCT-116 cells (Homo sapiens, UniProt P06493); test: Acetylation of cellular CDK1 in HCT-116 cells; assay type: cell-based; conditions: 0.25–2.5 mM, 12 h
CDK2/cyclin A2 [3] = molecular target: T1, CDK2/cyclin A2; conditions: in vitro kinase assays; cited from earlier work
[4] = cited from earlier work
[5] = CDK1 IC50, Table III, purified CDK1 enzyme
[6] = CDK1 IC50, text, dose-dependent inhibition, Fig. 1E-H

CDK4/cyclin D1, sequence (P11802 whole entry): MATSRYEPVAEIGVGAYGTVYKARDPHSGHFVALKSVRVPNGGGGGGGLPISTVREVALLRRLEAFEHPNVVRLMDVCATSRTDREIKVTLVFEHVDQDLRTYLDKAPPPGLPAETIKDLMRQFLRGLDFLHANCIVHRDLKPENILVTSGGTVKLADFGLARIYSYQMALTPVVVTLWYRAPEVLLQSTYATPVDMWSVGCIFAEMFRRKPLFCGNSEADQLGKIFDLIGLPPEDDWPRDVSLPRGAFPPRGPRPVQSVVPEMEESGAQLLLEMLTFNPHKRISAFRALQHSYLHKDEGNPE
CDK4/cyclin D1, sequence (P24385 whole entry partner): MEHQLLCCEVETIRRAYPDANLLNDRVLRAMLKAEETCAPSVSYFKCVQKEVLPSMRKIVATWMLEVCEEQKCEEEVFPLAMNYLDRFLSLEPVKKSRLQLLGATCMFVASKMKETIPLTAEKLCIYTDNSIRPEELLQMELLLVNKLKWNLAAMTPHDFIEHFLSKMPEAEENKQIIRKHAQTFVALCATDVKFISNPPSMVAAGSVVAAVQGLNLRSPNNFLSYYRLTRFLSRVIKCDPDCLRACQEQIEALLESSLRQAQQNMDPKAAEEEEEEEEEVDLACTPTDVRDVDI
CDK6/cyclin D1, sequence (Q00534 whole entry): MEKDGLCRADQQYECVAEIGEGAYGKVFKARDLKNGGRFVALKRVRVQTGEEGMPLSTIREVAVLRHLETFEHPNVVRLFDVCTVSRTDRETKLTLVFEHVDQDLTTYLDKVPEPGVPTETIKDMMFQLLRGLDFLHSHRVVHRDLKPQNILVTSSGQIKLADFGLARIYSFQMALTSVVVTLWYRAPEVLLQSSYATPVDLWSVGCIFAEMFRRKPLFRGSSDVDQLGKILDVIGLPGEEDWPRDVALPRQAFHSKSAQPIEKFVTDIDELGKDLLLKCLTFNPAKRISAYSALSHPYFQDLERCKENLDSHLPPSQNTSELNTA
CDK6/cyclin D1, sequence (P24385 whole entry partner): as the sequence (P24385 whole entry partner) above
CDK1/cyclin B1, sequence (P14635 whole entry): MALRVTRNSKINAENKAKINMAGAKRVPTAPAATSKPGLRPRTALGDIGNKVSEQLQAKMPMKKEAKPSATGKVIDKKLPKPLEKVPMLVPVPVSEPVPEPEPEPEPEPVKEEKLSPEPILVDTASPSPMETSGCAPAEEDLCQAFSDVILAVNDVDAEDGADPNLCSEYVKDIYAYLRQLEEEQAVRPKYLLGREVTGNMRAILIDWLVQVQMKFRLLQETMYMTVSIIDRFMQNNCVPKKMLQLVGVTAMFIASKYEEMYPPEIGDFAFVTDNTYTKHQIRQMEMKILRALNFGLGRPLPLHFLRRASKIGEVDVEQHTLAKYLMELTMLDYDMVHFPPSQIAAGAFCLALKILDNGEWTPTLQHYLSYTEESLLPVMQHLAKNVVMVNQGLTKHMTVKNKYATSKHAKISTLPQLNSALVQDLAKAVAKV
CDK1/cyclin B1, sequence (P06493 whole entry): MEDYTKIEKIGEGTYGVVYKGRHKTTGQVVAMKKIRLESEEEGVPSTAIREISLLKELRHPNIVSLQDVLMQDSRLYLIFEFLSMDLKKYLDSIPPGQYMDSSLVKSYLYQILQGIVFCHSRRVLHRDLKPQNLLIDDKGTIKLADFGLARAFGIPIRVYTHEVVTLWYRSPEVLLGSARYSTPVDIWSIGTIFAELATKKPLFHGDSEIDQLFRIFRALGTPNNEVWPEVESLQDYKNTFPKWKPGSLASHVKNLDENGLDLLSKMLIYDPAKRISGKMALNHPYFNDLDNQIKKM
cellular CDK1 in HCT-116 cells, sequence (P06493 whole entry): as above

Row | inhibition of CDK1 enzyme activity (CDK1/cyclin B1) | effect on CDK4 enzyme activity (in words) (CDK4/cyclin D1) | effect on CDK6 enzyme activity (in words) (CDK6/cyclin D1) | SMILES | effect on CDK2 enzyme activity (in words) (CDK2/cyclin A2 [1]) | effect on CDK1 enzyme activity (in words) (CDK1/cyclin B1) | also measured
1 | – | inhibited | inhibited | O=C(O)c1c(O)cc(O)cc1O [2,4,6-THBA, 2,4,6-trihydroxybenzoic acid] | dose-dependent inhibition; also recorded: inhibited | inhibited | IC50 (CDK1/cyclin B1; [5]): 226 µM; IC50 (CDK2/cyclin A2 [1]): ~300 µM; inhibition at 500 µM (CDK4/cyclin D1; read-out: inhibition of CDK4 activity): 45%; inhibition at 500 µM (CDK6/cyclin D1): 40%; IC50 at 72 h (MTT cytotoxicity assay): 800 µM; IC50 (HCT-116 cells): 785 µM
2 | 25% | – | – | O=C(O)c1ccc(O)cc1O [2,4-DHBA, 2,4-dihydroxybenzoic acid] | – | – | –
3 | 22% | – | – | O=C(O)c1cc(O)ccc1O [2,5-DHBA, 2,5-dihydroxybenzoic acid] | – | – | –
4 | – | – | – | O=C(O)c1cc(O)c(O)c(O)c1 [3,4,5-THBA, gallic acid] | – | did not show any inhibitory effect; also recorded: failed to inhibit | –
5 | – | – | – | O=C(O)c1ccc(O)c(O)c1 [3,4-DHBA] | – | did not show any inhibition; also recorded: failed to inhibit | –
6 | – | – | – | O=C(O)c1cc(O)cc(O)c1 [3,5-DHBA] | – | failed to inhibit | –
7 | – | – | – | Nc1ccc(O)c(C(=O)O)c1 [5-aminosalicylic acid, reference compound] | – | did not show any inhibition | effect on CDK1 enzyme activity (in words) (CDK1/cyclin B1; listed as 5-amino-salicylic acid): failed to inhibit
8 | – | failed to inhibit | did not affect | CC(=O)Oc1ccccc1C(=O)O [Aspirin] | did not inhibit | do not inhibit; also recorded: failed to inhibit | acetylation of cellular CDK1 (in words) [2]: acetylated in aspirin treated samples in a dose-dependent fashion; effect on CDK2 enzyme activity (in words), previous study (CDK2/cyclin A2 [3]): failed to inhibit; oral bioavailability [4]: 40–50%
9 | – | failed to inhibit | did not affect | O=C(O)c1ccccc1O [Salicylic acid, reference compound] | did not inhibit | do not inhibit; also recorded: failed to inhibit | effect on CDK2 enzyme activity (in words), previous study (CDK2/cyclin A2 [3]): failed to inhibit; half-life ([4]; depending upon the dose): 4 to 6 h; conjugation with glycine to salicyluric acid ([4]; liver): 20–65%
10 | – | – | – | O=C(O)c1ccccc1 [benzoic acid, reference compound] | – | did not show any inhibition; also recorded: failed to inhibit | –
11 | – | – | – | CN1CC[C@H](c2c(O)cc(O)c3c(=O)cc(-c4ccccc4Cl)oc23)[C@H](O)C1 [flavopiridol, reference compound] | – | dose-dependently inhibited | –

Row | SMILES | inhibition of CDK1 enzyme activity (CDK1/cyclin B1) | effect on CDK4 enzyme activity (in words) (CDK4/cyclin D1) | effect on CDK6 enzyme activity (in words) (CDK6/cyclin D1) | effect on CDK2 enzyme activity (in words) (CDK2/cyclin A2 [1]) | effect on CDK1 enzyme activity (in words) (CDK1/cyclin B1) | also measured
12 | O=C(O)c1cccc(O)c1O [2,3-DHBA, 2,3-dihydroxy-benzoic acid] | 55% | failed to inhibit; also recorded: either no or marginal effect | inhibited | did not inhibit; also recorded: either no or marginal effect | – | IC50 (CDK1/cyclin B1; [5]): 386 µM; IC50 (CDK1/cyclin B1; [6]): 386 µM; inhibition at 500 µM (CDK6/cyclin D1): 28%; IC50 at 72 h (MTT cytotoxicity assay): ~1800 µM; IC50 (HCT-116 cells): 1780 µM
13 | O=C(O)c1c(O)cccc1O [2,6-DHBA, 2,6-dihydroxybenzoic acid] | 65% | failed to inhibit; also recorded: either no or marginal effect | inhibited | did not inhibit; also recorded: either no or marginal effect | – | IC50 (CDK1/cyclin B1; [5]): 365 µM; IC50 (CDK1/cyclin B1; [6]): 365 µM; inhibition at 500 µM (CDK6/cyclin D1): 37%; IC50 at 72 h (MTT cytotoxicity assay): 1900 µM; IC50 (HCT-116 cells): 1950 µM
